The record followed here is ChEMBL document CHEMBL1806386, “Antiproliferative activity of aroylacrylic acids. Structure-activity study based on molecular interaction fields” (Eur J Med Chem, 2011).

The test system of assay [1] is HeLa. As to the kind of experiment: Antiproliferative activity against human HeLa cells assessed as inhibition of cell survival after 72 hrs by MTT method. It counts as functional, cell-based. An outline of the steps: (§1)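 HeLa (2000 cells/well) or LS174 (5000 cells/well) seeded in RPMI-1640 with 10% FBS, 3 mmol/L L-glutamine, 25 mM Hepes, pH 7.2; five concentrations added after 20 h from 10 mM DMSO stocks, each in triplicate. MTT 72 h after dosing, 4 h at 37 °C, SDS solubilization, A570 next day. Blank-subtracted survival vs control; IC50 is the mean of three experiments.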

The nature of assay [2]: Antiproliferative activity against human LS 174T cells assessed as inhibition of cell survival after 72 hrs by MTT method. Format: functional, cell-based. The following applies: LS174T. An outline of the steps:
as §1
On the technique in general: Tetrazolium assays rely on reduction of a dye to a coloured formazan, in cell work by metabolically active cells.

The test system of assay [3] is K562. Nature of the assay: Antiproliferative activity against human K562 cells assessed as inhibition of cell survival after 72 hrs by MTT method. The following applies: K562, 72 h. It counts as functional, cell-based. The essentials: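 K562 grown in suspension at 3000 cells/well in RPMI-1640 with 10% FBS, 3 mmol/L L-glutamine, 25 mM Hepes, pH 7.2. Five concentrations added 2 h after seeding from 10 mM DMSO stocks, in triplicate. MTT read 72 h later, SDS solubilization, A570. IC50 taken from blank-subtracted survival relative to control, mean of three experiments.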

Assay [4] has as its system HeLa. Nature of the assay: Cell cycle arrest in human HeLa cells assessed as accumulation at sub-G1 phase at 2 times IC50 after 24 hrs using propidium iodide staining by flow cytometry (reference value: 3.34%). Format: functional. The essentials:
(§2)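 HeLa cells, 5×10⁵ per aliquot, treated at two times the 72 h IC50 for 24, 48 or 72 h alongside untreated controls. Fixed in 70% ethanol on ice for one week, given RNase A at 37 °C for 30 min, then PI for at least 30 min. Flow cytometry with 488 nm excitation, FL2 at 585/42 nm, doublets excluded, 20,000 events per sample.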
A general note: Flow cytometry measures light scatter and fluorescence of single cells or particles in a stream.

For assay [5], the system named is HeLa. Nature of the assay: Cell cycle arrest in human HeLa cells assessed as accumulation at G1 phase at 2 times IC50 after 24 hrs using propidium iodide staining by flow cytometry (reference value: 46.78%). Format: functional. An outline of the steps: as §2
For assay [6], the system named is HeLa. Nature of the assay: Cell cycle arrest in human HeLa cells assessed as accumulation at S phase at 2 times IC50 after 24 hrs using propidium iodide staining by flow cytometry (reference value: 24.47%). Format: functional. The essentials:
as §2

Assay [7] deals with HeLa. As to the kind of experiment: Cell cycle arrest in human HeLa cells assessed as accumulation at G2/M phase at 2 times IC50 after 24 hrs using propidium iodide staining by flow cytometry (reference value: 25.97%). Format: functional. An outline of the steps: as §2
The subject of assay [8] is HeLa. Nature of the assay: Cell cycle arrest in human HeLa cells assessed as accumulation at sub-G1 phase at 2 times IC50 after 48 hrs using propidium iodide staining by flow cytometry (reference value: 6.87%). It counts as functional. An outline of the steps:
as §2

For assay [9], the system named is HeLa. Nature of the assay: Cell cycle arrest in human HeLa cells assessed as accumulation at G1 phase at 2 times IC50 after 48 hrs using propidium iodide staining by flow cytometry (reference value: 51.32%). It counts as functional. The essentials: as §2
The subject of assay [10] is HeLa. Nature of the assay: Cell cycle arrest in human HeLa cells assessed as accumulation at S phase at 2 times IC50 after 48 hrs using propidium iodide staining by flow cytometry (reference value: 20.14%). Format: functional. The essentials: as §2
The test system of assay [11] is HeLa. As to the kind of experiment: Cell cycle arrest in human HeLa cells assessed as accumulation at G2/M phase cell at 2 times IC50 at 2 times IC50 after 48 hrs using propidium iodide staining by flow cytometry (reference value: 22.05%). It counts as functional. An outline of the steps: as §2
Assay [12] deals with HeLa. As to the kind of experiment: Cell cycle arrest in human HeLa cells assessed as accumulation at sub-G1 phase at 2 times IC50 after 72 hrs using propidium iodide staining by flow cytometry (reference value: 9.85%). It counts as functional. An outline of the steps:
as §2

The subject of assay [13] is HeLa. As to the kind of experiment: Cell cycle arrest in human HeLa cells assessed as accumulation at G1 phase at 2 times IC50 after 72 hrs using propidium iodide staining by flow cytometry (reference value: 49.90%). Format: functional. An outline of the steps:
as §2

Assay [14] deals with HeLa. As to the kind of experiment: Cell cycle arrest in human HeLa cells assessed as accumulation at S phase at 2 times IC50 after 72 hrs using propidium iodide staining by flow cytometry (reference value: 22.53%). It counts as functional. The essentials: as §2
The subject of assay [15] is HeLa. Nature of the assay: Cell cycle arrest in human HeLa cells assessed as accumulation at G2/M phase cell at 2 times IC50 after 72 hrs using propidium iodide staining by flow cytometry (reference value: 17.57%). Format: functional. An outline of the steps: as §2

A value given as a limit tells only on which side of the number the result lay.

`O=C(O)/C=C/C(=O)c1ccccc1`: the IC50 in assay [1] turned out to be 30.6 µM; in assay [2], 45.5 µM; in [3], 30.2 µM.

Take `CCc1ccc(C(=O)/C=C/C(=O)O)cc1`: the IC50 in assay [1] was found to be 27.8 µM; in assay [2], 21 µM; in assay [3], 5.53 µM.

In the case of `CC(C)c1ccc(C(=O)/C=C/C(=O)O)cc1`, the IC50 in assay [1] amounted to 4.9 µM; in assay [2] it was 25.7 µM; in assay [3], 5.56 µM.

For `CCCCc1ccc(C(=O)/C=C/C(=O)O)cc1`, the IC50 was 4.78 µM in assay [1], 6.74 µM in [2] and 4.95 µM in assay [3].

In the case of `CC(C)(C)c1ccc(C(=O)/C=C/C(=O)O)cc1`, the figures for the 50% inhibitory concentration (IC50) in [1], in assay [2] and in assay [3] were 5.1 µM, 8.74 µM and 4.33 µM, respectively.

With `CCCCCCCCCCCCc1ccc(C(=O)/C=C/C(=O)O)cc1`, the concentration for half-maximal inhibition (IC50) in assay [1] is 5.82 µM; in assay [2], 7.85 µM; in assay [3], 4.01 µM.

For the molecule `Cc1ccc(C(=O)/C=C/C(=O)O)c(C)c1`, the IC50 is 6.06 µM in [1], 7.08 µM in [2] and 5.35 µM in [3].

Consider `Cc1ccc(C)c(C(=O)/C=C/C(=O)O)c1`, for which the values for the half-inhibitory concentration (IC50) in assay [1], in assay [2] and in [3] were 7.86 µM, 22 µM and 5.9 µM, respectively.

In the case of `Cc1ccc(C(=O)/C=C/C(=O)O)cc1C`, the values for the IC50 in [1], in assay [2] and in assay [3] were 7.28 µM, 12.1 µM and 5.62 µM, respectively.

In the case of `O=C(O)/C=C/C(=O)c1ccc2c(c1)CCCC2`, the IC50 was found to be 7.01 µM in assay [1], 17.6 µM in [2] and 5.6 µM in [3].

Take `CCc1ccc(C(C)C)cc1C(=O)/C=C/C(=O)O`: the IC50 amounted to 4.89 µM in assay [1], 5.94 µM in assay [2] and 1.36 µM in [3].

`CC(C)c1ccc(C(=O)/C=C/C(=O)O)c(C(C)C)c1`: the IC50 in [1] came to 4.06 µM; in [2], 5.36 µM; in assay [3] it was 4.68 µM.

On to `CC(C)c1ccc(C(C)C)c(C(=O)/C=C/C(=O)O)c1`, for which the IC50 is 4.75 µM in assay [1], 6.23 µM in assay [2] and 3.28 µM in [3].

Regarding `CCc1cc(CC)c(C(=O)/C=C/C(=O)O)c(CC)c1`, the IC50 was 6.53 µM in assay [1], 7.28 µM in [2] and 4.01 µM in assay [3].

As for `CC(C)c1cc(C(C)C)c(C(=O)/C=C/C(=O)O)c(C(C)C)c1`, the figures for the IC50 in assay [1], in assay [2] and in [3] were 6.1 µM, 8.28 µM and 4.67 µM, respectively.

Take `CCc1c(C(=O)/C=C/C(=O)O)cc(C(C)C)cc1C(C)C`: the IC50 was determined as 7.61 µM in [1], 12.3 µM in [2] and 5.1 µM in assay [3].

Take `Cc1cc(C2CCCCC2)c(C)cc1C(=O)/C=C/C(=O)O`: the IC50 was 2.38 µM in [1], 6.64 µM in assay [2] and 4.24 µM in assay [3].

In the case of `O=C(O)/C=C/C(=O)c1cc(C2CCCCC2)ccc1C1CCCCC1`, the values for the half-maximal inhibitory concentration (IC50) in [1], in assay [2] and in assay [3] were 1.26 µM, 4.28 µM and 3.32 µM, respectively. Further, the Activity worked out at 12.64% in assay [4]; 39.98% in assay [5]; 32.67% in assay [6]; 15.36% in [7]; 15.79% in [8]; 36.94% in [9]. Also, the Activity amounted to 31.66% in assay [10]; 16.73% in assay [11]; 21.71% in assay [12]; 38.3% in assay [13]; 24.2% in [14]; 16.57% in assay [15].

On to `Cc1ccc(C(=O)/C=C/C(=O)O)c(Cl)c1`, for which the IC50 in assay [1] came to 7.6 µM; in assay [2], 27.7 µM; in assay [3], 14.6 µM.

On to `O=C(O)/C=C/C(=O)c1ccc(F)cc1`, for which the results for the IC50 in [1], in assay [2] and in assay [3] were 28.4 µM, 33.8 µM and 16.9 µM, respectively.

Regarding `O=C(O)/C=C/C(=O)c1ccc(Cl)cc1`, the IC50 stood at 25.4 µM in assay [1], 28.7 µM in assay [2] and 21.7 µM in assay [3].

For `O=C(O)/C=C/C(=O)c1ccc(Br)cc1`, the IC50 in assay [1] worked out at 18.7 µM; in assay [2] it was 27.1 µM; in [3], 11.2 µM.

In the case of `O=C(O)/C=C/C(=O)c1ccc(Cl)cc1Cl`, the IC50 was 62.9 µM in [1], greater than 100 µM in [2] and 58.5 µM in assay [3].

Take `COc1ccc(C(=O)/C=C/C(=O)O)cc1`: the results for the IC50 in assay [1], in assay [2] and in [3] were 27.4 µM, 34.7 µM and 12.3 µM, respectively.

On to `COc1ccc(C(=O)/C=C/C(=O)O)c(OC)c1OC`, for which the figures for the 50% inhibitory concentration (IC50) in assay [1], in [2] and in [3] were 96.2 µM, greater than 100 µM and greater than 100 µM, respectively.

Consider `Cc1ccc(C(=O)/C=C/C(=O)O)cc1`, for which the IC50 in [1] is 7.62 µM; in assay [2], 28.4 µM; in assay [3] it was 9.17 µM.

Consider `O=C(O)/C=C/C(=O)c1ccc(Cl)c(Cl)c1`, for which the IC50 in assay [1] amounted to 28.3 µM; in assay [2], 32.3 µM; in assay [3], 23.2 µM.

One may read the IC50 as the point on the concentration scale where inhibition reaches its midpoint.
